This is a sample that favours compounds with a hit; in the whole collection about 2.5% have one here.
EWS-Fli inh: EWS/Fli-driven NR0B1 reporter inhibitors, primary screen, A673 cells, NR0B1 luciferase, luminescence, MLPCN library; inhibition, % at 12.6 µM; hit rate 0.67% among 350,000; AID 651661, 2012; viability-normalised;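 active = mean inhibition of at least 50% after viability correction, with every replicate also passing that limit; inconclusive = mean reaches 50% but only one of two replicates passes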;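 note: firefly luciferase signal divided by Alamar Blue viability fluorescence both relative to DMSO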
PAX8 inh HTS: inhibitors of PAX8-driven TPO luciferase reporter, primary screen, RMG-I cells, single concentration; AID 652154, 2013; inhibition, % at 12.6 µM; SteadyGlo, 24 h; hit rate 1.2% among 360,000;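 active = mean replicate inhibition at least 60% with every replicate also reaching 60%; inconclusive = only one of the two criteria is met; inactive = mean below 60% and not all replicates reaching 60%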;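 note: luciferase light reporting Pax8 driven TPO promoter activity; plate controls were median of neutral control wells for no effect and mitoxantrone controls for full effect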
FN deposition inh: inhibitors of fibronectin matrix deposition, primary screen, AH1F cells, Alexa488-fibronectin fluorescence, plate reader. AH1F fibroblasts, overnight. inhibition, % at 12.6 µM. hit rate 0.086% among 350,000;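 active = mean inhibition across replicates of 30% or more, regardless of how many single replicates reach that level; inconclusive = mean under 30% yet at least half of replicates reach 30%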;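 note: positive control wells lacked labelled fibronectin entirely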
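material = AH1F fibroblast monolayer depositing Alexa488-labelled fibronectin into matrix | amount = 10000 AH1F cells/well | buffer or medium = DMEM plus 2% serum, read in PBS | incubation = 1 h cell adhesion before compound, then overnight fibronectin incubation | detection = fluorescence at 485 nm excitation, 525 nm emission | evaluation = percent inhibition as loss of matrix-bound fibronectin fluorescence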
Glyco luc inh: increase of ERlucT glycosylation luciferase signal, primary screen, N-linked glycosylation inhibitor project, D54 ERlucT cells, luminescence, set 2; D54 ERlucT glycosylation luciferase reporter, 24 h; percent of 100 nM tunicamycin response; reporter increase, % at 12.5 µM; hit rate 0.23% among 360,000; AID 588692, 2011;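 active = mean luciferase reporter signal, scaled so untreated is 0 and the glycosylation-blocking control 100, at or above a set limit in every replicate; inconclusive = mean reaches the limit but not every replicate does; inactive = mean below the limit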;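 note: luciferase carries N-glycosylation sites so blocking glycosylation raises the light; 0% = median of neutral control wells and 100% = median of 100 nM tunicamycin wells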
MLL AF4-AF9 inh: inhibitors of AF4 peptide binding to AF9, primary screen, biochemical, AlphaScreen, biotin-AF4 peptide, FLAG-AF9, single point; inhibition, % at 10 µM; hit rate 0.47% among 350,000; AID 651704, 2012;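 active = every replicate reaching a set inhibition limit, whatever the replicate mean, cut at about 25% in these data; inconclusive = mean inhibition reaches that limit but some replicates miss it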;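 note: 0% = plate neutral control median and 100% = total signal loss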
Target sequence (P42568 whole entry, looked up): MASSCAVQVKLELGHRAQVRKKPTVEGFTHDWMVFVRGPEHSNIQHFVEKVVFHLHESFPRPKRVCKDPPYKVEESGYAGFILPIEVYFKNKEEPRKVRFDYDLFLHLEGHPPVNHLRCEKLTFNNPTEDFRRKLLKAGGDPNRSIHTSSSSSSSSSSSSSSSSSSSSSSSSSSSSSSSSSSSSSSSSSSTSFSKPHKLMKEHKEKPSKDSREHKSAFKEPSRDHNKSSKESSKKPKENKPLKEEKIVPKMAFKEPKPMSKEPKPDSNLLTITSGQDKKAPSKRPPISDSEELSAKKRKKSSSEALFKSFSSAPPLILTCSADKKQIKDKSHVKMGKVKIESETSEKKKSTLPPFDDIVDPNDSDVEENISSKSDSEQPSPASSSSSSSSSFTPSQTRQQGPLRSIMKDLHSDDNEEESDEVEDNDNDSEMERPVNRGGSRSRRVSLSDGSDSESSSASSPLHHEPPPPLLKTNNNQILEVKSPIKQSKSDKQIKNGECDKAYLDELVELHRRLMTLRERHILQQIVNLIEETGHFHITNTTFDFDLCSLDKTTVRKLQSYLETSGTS
HIV Env fusion: inhibitors of HIV-1 Env-driven cell-cell fusion, primary screen, HeLa-JRFL effector, CEM21 target cells, luciferase. inhibition, % at 12.3 µM. hit rate 1.1% among 360,000;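 active = mean replicate inhibition score of at least 50 and every replicate individually at or above 50; inconclusive = only one of the two criteria met; inactive = mean below 50 and not all replicates reaching 50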;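 note: 0% = plate neutral controls and 100% = maraviroc near 300 nM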
* hit, by the source's call; ? = inconclusive; . = no result given; [ ] = another dose, or the depositor's remark.

SMILES	EWS-Fli inh	PAX8 inh HTS	FN deposition inh	Glyco luc inh	MLL AF4-AF9 inh	HIV Env fusion
CC(=O)OC[C@]1(OC(C)=O)C[C@@]23CC[C@H]4[C@@](C)(CCC[C@@]4(C)C(=O)O)[C@@H]2CC[C@@H]1C3	6	-13	4	3	-24	3
COc1ccccc1NC(=O)Nc1nc(C(N)Cc2ccccc2)cs1 (stereo not drawn)	22	12	-2	-3	6	-25
CN(C)CCn1c2ccccc2c2nc3ccc([N+](=O)[O-])cc3cc21	-20	76*	-17	12	-2	37
C[C@@H]1CCCCO[C@H](CN(C)Cc2ccc3c(c2)OCO3)[C@H](C)CN([C@@H](C)CO)C(=O)c2cc(N(C)C)ccc2O1	-5	2	.	.	.	5[16.7 µM]
COc1ccc(CCNc2ccc(N3C(=O)CC(C)C3=O)cc2[N+](=O)[O-])cc1OC (stereo not drawn)	6	16	-6	1	-15	68*
CC1(C)CC(=O)C=C(c2ccc(F)cc2OCc2ccccc2)C1	11	-1	-6	-3	-2	77*
C[C@@H]1CN([C@@H](C)CO)C(=O)Cc2cc(NC(=O)Cc3ccccc3)ccc2O[C@H]1CN(C)Cc1ccc(Oc2ccccc2)cc1	4	72*	.	.	4	16[16.7 µM]
CC(=O)N1CCCCN2[C@H](C1)[C@H](c1ccc(-c3cccc(C)c3)cc1)[C@@H]2CO	7	74*	.	.	1	.
Cn1c(=O)n(C)c2cc(NS(=O)(=O)c3ccc(C(C)(C)C)cc3)ccc21	24	17	4	25	0	30
C[C@@H](NC(=O)C[C@H]1C[C@@H]2c3cc(NC(=O)CC4CC4)ccc3O[C@@H]2[C@H](CO)O1)c1ccccc1	-3	.	-1	.	-1	.
O=C(NCCC1CCCCN1S(=O)(=O)c1ccccc1)C(=O)NCc1ccncc1 (stereo not drawn)	4	68*	-5	-2	1	-13
CCOc1c(C)cnc2c1c(=O)n(Cc1ccc(Cl)cc1)c(=O)n2C	-5	4	6	-2	-1	85*
CCCCN1C(C)=CC(=C2C(=O)c3ccccc3C2=O)C=C1C	-51	-2	.	-19	2	-41
C[C@@H]1CN([C@H](C)CO)C(=O)c2cc(NC(=O)Nc3cccc4ccccc34)ccc2O[C@@H]1CN(C)Cc1ccc(C(F)(F)F)cc1	26	.	5	.	0	74*[16.7 µM]
COc1ccc(NC(=O)N[C@@H]2CC[C@H](CCn3cc(-c4ccccn4)nn3)O[C@@H]2CO)cc1	-1	3	19	.	0	32[16.7 µM]
COc1ccc2nc(NC(=O)c3ccccc3C(=O)O)sc2c1	3	14	-4	2	-1	-7
COc1cc(C(=O)/C=C/c2cccnc2)c([N+](=O)[O-])cc1OC	38	94*	1	8	-2	-247
C[C@@H]1CCCCO[C@H](CN(C)CC2CCCCC2)[C@H](C)CN([C@H](C)CO)C(=O)c2cc(NS(=O)(=O)c3ccccc3)ccc2O1	-9	92*	.	.	6	11[16.7 µM]
CCC(C)(C)c1ccc(Oc2ccc(N)cc2)cc1	65*	?	2	0	6	60*
Cc1ccn2c(c1)nc(=S)n2C(=O)c1ccccc1	71*	-6	-3	-21	2	-148
COc1ccc(NC(=O)COC(=O)Cc2c(F)cccc2Cl)cc1OC	6	-1	-2	-1	-1	20
C[C@@H]1CCCCO[C@@H](CN(C)Cc2ccc(Cl)c(Cl)c2)[C@@H](C)CN([C@H](C)CO)C(=O)c2cc(N(C)C)ccc2O1	.	-11	.	.	48*	-6[16.7 µM]
C[C@H](CO)N1C[C@H](C)[C@@H](CN(C)S(C)(=O)=O)OCCCC[C@H](C)Oc2ccc(NC(=O)c3ccccc3)cc2C1=O	-1	3	.	.	.	16[16.7 µM]
Cc1ccccc1N1C(=O)c2ccccc2C1O (stereo not drawn)	10	-34	-1	-4	-4	5
COc1ccc2c3c(n(C)c2c1)[C@@H](CO)NCC31CN(C(=O)c2ccccc2)C1	0	.	.	.	-1	.
Cc1ccc(S(=O)(=O)Nc2ccc3c(c2)C(=O)N([C@@H](C)CO)C[C@@H](C)[C@H](CN(C)C(=O)Nc2ccc(C(F)(F)F)cc2)OCCCC[C@@H](C)O3)cc1	12	40	3	.	-4	19[16.7 µM]
CCN(CC)CCOc1ccc(/C(=C(\Cl)c2ccccc2)c2ccccc2)cc1	42	45	-3	-2	32*	-3

Compound activity from PubChem BioAssay.
